This passage reports Ki and inhibition results from ChEMBL document CHEMBL1124986, “Imidazodiazepinediones: a new class of adenosine receptor antagonists” (J Med Chem, 1990).

Test [1] concerns the target T1, Adenosine A2 receptor (Rattus norvegicus, UniProt P29276+P30543). Description: Antagonism of N-ethylcarboxamido adenosine-stimulated adenylate cyclase associated with stimulation of Adenosine A2 receptor of rat PC12 membranes. It counts as functional, cell membranes, Membrane. Particulars: pc-12.
For test [2], the target named is T1, Adenosine A2 receptor. Description: Binding affinity for Adenosine A2 receptor from rat striatum using [3H]NECA as radioligand. The format is protein assay.
For test [3], the target named is Adenosine A2 receptor (Rattus norvegicus) (UniProt P29276+P30543). The test is described as follows: Inhibition of [3H]NECA binding to Adenosine A2 receptor in rat striatal membrane. Also noted: concentration or dose not given beside the values. The note with it: Striatum, concentration not given here. The format is cell membranes. In outline: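 Rat striatal membranes with 4 nM [³H]NECA; 50 nM N⁶-cyclopentyladenosine present to block A1 sites. IC50 converted to Ki by Cheng-Prusoff using KD 8.5 nM for [³H]NECA at A2 receptors. Means ± SEM, n = 3. Where inhibition was incomplete, percent inhibition at the highest concentration tested is reported.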

Test [4] concerns the target T2, Adenosine receptor A1 (Rattus norvegicus) (UniProt P25099).
T2 sequence (whole entry): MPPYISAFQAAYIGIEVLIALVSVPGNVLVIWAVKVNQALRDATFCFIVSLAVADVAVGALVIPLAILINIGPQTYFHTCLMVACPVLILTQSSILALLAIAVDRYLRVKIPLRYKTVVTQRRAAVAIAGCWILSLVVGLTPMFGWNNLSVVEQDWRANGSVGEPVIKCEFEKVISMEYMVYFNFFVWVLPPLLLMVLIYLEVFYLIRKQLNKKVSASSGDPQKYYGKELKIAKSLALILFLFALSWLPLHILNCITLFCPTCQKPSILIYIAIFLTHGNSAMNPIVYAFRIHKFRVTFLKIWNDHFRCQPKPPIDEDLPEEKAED
The test is described as follows: Inhibition of [3H]PIA binding to Adenosine A1 receptor in rat cerebral cortical membrane. It counts as cell membranes. Also noted: concentration or dose not given beside the values. The note with it: concentration not given here. In short, it runs like this: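 Rat cerebral cortex membranes incubated with 1 nM [³H]PIA at 37 °C. […] Means ± SEM, n = 3-5. Where inhibition was incomplete, percent inhibition at the highest concentration tested is reported.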

The target of test [5] is T3, Adenosine receptor A1 (Rattus norvegicus, UniProt P25099).
T3 sequence (P25099 whole entry): T2 sequence (whole entry)
The test is described as follows: Binding affinity for Adenosine A1 receptor from rat brain using [3H]-PIA as radioligand. In outline: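 Rat cerebral cortex membranes incubated with 1 nM [³H]PIA at 37 °C. Means ± SEM, n = 3-5. Where inhibition was incomplete, percent inhibition at the highest concentration tested is reported.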

Some results are limits rather than exact numbers.

A word on the Ki: it is the dissociation constant of the complex between target and ligand, obtained from inhibition or displacement. In the case of `Cn1c(=O)c2c(ncn2Cc2ccccc2)n(C)c1=O`, the Ki is 5.6 µM in test [1] and 46 µM in test [2].

As a reminder, the inhibition is the change of the read-out against control, counted positive when it falls. For the compound `CCN1CC(=O)N(CC)c2[nH]cnc2C1=O`, the Ki is greater than 300 µM in test [1] and greater than 250 µM in test [2]. Further, the inhibition in test [3] is 20%; in test [4], 40%.

Consider `CN1CC(=O)N(C)c2nc[nH]c2C1=O`, for which the Ki in test [5] is greater than 250 µM.

`CCCn1c(=O)c2c(ncn2Cc2ccccc2)n(CCC)c1=O`: the Ki in test [1] is 0.88 µM; in test [2], 3.8 µM.

For `CCCN1C(=O)CNC(=O)c2[nH]cnc21`, the Ki is 236 µM in test [5], greater than 300 µM in test [1] and >> 250 uM in test [2]. The compound further displayed an inhibition in test [3] of 11%.

As to `CCCN1CC(=O)N(CCC)c2ncn(C)c2C1=O`, the Ki in test [5] was greater than 250 µM; in test [1] it was 170 µM; in test [2] it was greater than 250 µM. The inhibition in test [3] is 23%; in test [4], 40%.

Turning to `CC(C)CN1C(=O)CN(C)C(=O)c2c1ncn2Cc1ccccc1`, the Ki in test [5] was 11.3 µM; in test [1], 116 µM; in test [2], 140 µM.

Consider `CC(C)Cn1c(=O)n(C)c(=O)c2c1ncn2Cc1ccccc1`, for which the values for the Ki in test [5], in test [1] and in test [2] were 6.9 µM, 7.5 µM and 32 µM, respectively.

On to `CCCN1CC(=O)N(CCC)c2ncn(Cc3ccccc3)c2C1=O`, for which the Ki in test [5] amounted to 11 µM; in test [1], 47 µM; in test [2], 52 µM.

Take `CN1C(=O)CNC(=O)c2c1ncn2C`: the figures for the Ki in test [5], in test [1] and in test [2] were greater than 250 µM, greater than 300 µM and >> 250 uM, respectively. For the same compound, the inhibition in test [3] turned out to be 11%; in test [4] it was 10%.

As for `CCCN1C(=O)CNC(=O)c2c1ncn2Cc1ccccc1`, the Ki in test [5] is 32 µM; in test [1] it was 163 µM; in test [2] it was 151 µM.

In the case of `CCN1CC(=O)N(CC)c2ncn(Cc3ccccc3)c2C1=O`, the results for the Ki in test [5], in test [1] and in test [2] were 16 µM, 76 µM and 81 µM, respectively.

Regarding `Cn1cnc2c1c(=O)[nH]c(=O)n2C` [THEOBROMINE], the Ki in test [5] is 105 µM; in test [1], 250 µM; in test [2], greater than 250 µM. The inhibition in test [3] came out at 40%.

Regarding `CN1CC(=O)N(C)c2ncn(Cc3ccccc3)c2C1=O`, the figures for the Ki in test [5], in test [1] and in test [2] were 30 µM, 120 µM and greater than 250 µM, respectively. The inhibition in test [3] amounted to 30%.

As to `CN1CC(=O)N(C)c2ncn(C)c2C1=O`, the Ki in test [5] is greater than 250 µM; in test [1] it was greater than 300 µM; in test [2], >> 250 uM. Further, the values for the inhibition in test [3] and in test [4] were 9% and 10%, respectively.

Regarding `CC(C)Cn1c(=O)n(C)c(=O)c2nc[nH]c21` [ISOBUTYLMETHYLXANTHINE], the results for the Ki in test [5], in test [1] and in test [2] were 6.7 µM, 6.3 µM and 9.1 µM, respectively.

For the compound `CCN1CC(=O)N(CC)c2nc[nH]c2C1=O`, the Ki in test [5] is greater than 250 µM.

As to `CN1CC(=O)N(C)c2[nH]cnc2C1=O`, the Ki was greater than 300 µM in test [1] and >> 250 uM in test [2]. For the same compound, the inhibition amounted to 9% in test [3] and 30% in test [4].

For `CC(C)CN1C(=O)CN(C)C(=O)c2[nH]cnc21`, the Ki in test [5] was 104 µM; in test [1] it was greater than 300 µM; in test [2] it was >> 250 uM. In test [3], this compound yielded an inhibition of 15%.

Turning to `CCN1CC(=O)N(CC)c2ncn(C)c2C1=O`, the Ki is greater than 250 µM in test [5], 260 µM in test [1] and greater than 250 µM in test [2]. In addition, the inhibition turned out to be 17% in test [3] and 40% in test [4].
